Activity calls are given as the source filed them. The calls are words filed in the database; no cut-off is given here.
Columns and labels:
Aorta [1] = experiment: Vasorelaxant activity in Wistar rat endothelium-intact thoracic aortic ring assessed as inhibition of noradrenaline-induced contraction treated after noradrenaline challenge measured after 60 mins; format: functional, tissue-based; settings: 1 h
Method in brief: (§1)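 Thoracic aorta came from male Wistar rats (250–350 g), cleaned and cut into 4–5 mm rings. Endothelium was rubbed off some rings with forceps and its absence confirmed by no relaxation to carbachol. Rings were washed every 30 min for 2 h, pre-contracted with noradrenaline (0.1), then given the test agent cumulatively. Concentration-response curves (n=5–6, mean ± SEM) were fitted nonlinearly to give EC50.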

Aorta [2] = experiment: Vasorelaxant activity in Wistar rat endothelium-denuded thoracic aortic ring assessed as inhibition of noradrenaline-induced contraction treated after noradrenaline challenge measured after 60 mins; format: functional, tissue-based; method in brief: as §1
Rattus norvegicus [3] = experiment: Antihypertensive activity in SHR rat assessed as effect on heart rate at 50 mg/kg, po after 6 hrs; format: functional, organism-based; parameters: dose 50 mg/kg
Rattus norvegicus [4] = experiment: Antihypertensive activity in po dosed SHR rat assessed as decrease in systolic blood pressure after 6 hrs; format: functional, organism-based; settings: Artery
Rattus norvegicus [5] = experiment: Antihypertensive activity in SHR rat assessed as moderate decrease in systolic blood pressure at 50 mg/kg, po after 6 hrs; settings: Artery
Rattus norvegicus [6] = experiment: Antihypertensive activity in SHR rat assessed as moderate decrease in systolic blood pressure at 50 mg/kg, po after 6 hrs; format: functional, organism-based; parameters: dose 50 mg/kg; settings: Artery
Rattus norvegicus [7] = experiment: Antihypertensive activity in SHR rat assessed as effect on heart rate at 25 mg/kg, po after 6 hrs; format: functional, organism-based; parameters: dose 25 mg/kg
Rattus norvegicus [8] = experiment: Antihypertensive activity in SHR rat assessed as sustained decrease in systolic blood pressure at 100 mg/kg, po after 6 hrs; format: functional, organism-based; parameters: dose 100 mg/kg; settings: Artery
Rattus norvegicus [9] = experiment: Antihypertensive activity in SHR rat assessed as decrease in systolic blood pressure at 25 mg/kg, po after 6 hrs; format: functional, organism-based; parameters: dose 25 mg/kg; settings: Artery
Aorta [10] = experiment: Ratio of pimobendan EC50 to compound EC50 for vasorelaxant activity in pre-contracted Wistar rat endothelium-intact thoracic aortic ring; format: functional
Rattus norvegicus [11] = experiment: Antihypertensive activity in SHR rat assessed as effect on heart rate at 100 mg/kg, po after 6 hrs; format: functional, organism-based; parameters: dose 100 mg/kg
[12] = Rattus norvegicus, Wistar, Aorta, 1 h
[13] = Rattus norvegicus, Wistar, Aorta, 1 h, read-out: EC50

| EC50 (Aorta [1]) | EC50 (Aorta [2]; [13]) | SMILES | Emax (Aorta [1]) | Emax (Aorta [2]; [12]) | other results |
| --- | --- | --- | --- | --- | --- |
| 4.67 µM |  | COc1ccc(-c2nc3cc(C4=NNC(=O)CC4C)ccc3[nH]2)cc1 (stereo not drawn) [PIMOBENDAN] | 93.2% |  |  |
| 548 µM | 549 µM | CCOc1ccccc1-c1nc2cc(C(F)(F)F)ccc2[nH]1 | 91% | 19.8% |  |
| 3.23 µM | 43.6 µM | COc1ccc(-c2nc3cc([N+](=O)[O-])ccc3[nH]2)c(OC)c1OC | 90% | 58.9% |  |
| 4.93 µM | 35.1 µM | O=[N+]([O-])c1ccc2[nH]c(-c3ccccc3)nc2c1 | 73.8% | 60.5% |  |
|  | 0.03 µM | CCOC(=O)C1=C(C)NC(C)=C(C(=O)OC)C1c1cccc([N+](=O)[O-])c1 (stereo not drawn) [NITRENDIPINE] |  | 98.9% |  |
| 2.5 µM | 302 µM | COc1ccc(-c2nc3cc([N+](=O)[O-])ccc3[nH]2)cc1OC | 75% | 36.3% |  |
| 1.81 µM | 19.5 µM | COc1cc(-c2nc3cc([N+](=O)[O-])ccc3[nH]2)ccc1O | 91.7% | 55.2% | Activity (Rattus norvegicus [3]): inactive; Activity (Rattus norvegicus [4]): Dose-dependent effect; Activity (Rattus norvegicus [5]): Active; Activity (Rattus norvegicus [6]): Active; Activity (Rattus norvegicus [7]): inactive; Activity (Rattus norvegicus [8]): Active; Activity (Rattus norvegicus [9]): inactive; Ratio EC50 (Aorta [10]): 2.5; Activity (Rattus norvegicus [11]): inactive |
| 3.71 µM | 15 µM | CCOc1ccccc1-c1nc2cc([N+](=O)[O-])ccc2[nH]1 | 84.8% | 46.4% |  |
| 219 µM | 219 µM | Oc1ccc(-c2nc3cc(C(F)(F)F)ccc3[nH]2)cc1 | 51.1% | 37% |  |
| 210 µM | 575 µM | COc1ccccc1-c1nc2cc(C(F)(F)F)ccc2[nH]1 | 75.1% | 45.7% |  |
| 524 µM | 524 µM | CCCOc1ccc(-c2nc3cc(C(F)(F)F)ccc3[nH]2)cc1 | 51% | 19% |  |

Continued, molecule first:

| SMILES | EC50 (Aorta [1]) | EC50 (Aorta [2]; [13]) | Emax (Aorta [1]) | Emax (Aorta [2]; [12]) | other results |
| --- | --- | --- | --- | --- | --- |
| O=[N+]([O-])c1ccccc1-c1nc2cc(C(F)(F)F)ccc2[nH]1 | 3.18 µM | 15 µM | 93.2% | 85.3% |  |
| C[N+](C)(C)CCOC(N)=O.[Cl-] [CARBACHOL] | 0.51 µM |  | 106% |  | EC50 (Aorta [2]): Not Active; Emax (Aorta [2]): inactive |
| COc1cc(-c2nc3cc(C(F)(F)F)ccc3[nH]2)ccc1O | 34.8 µM | 140 µM | 99.5% | 97.7% |  |
| CN(C)c1ccc(-c2nc3cc(C(F)(F)F)ccc3[nH]2)cc1 | 550 µM | 550 µM | 63.2% | 30.9% |  |
| C[C@H](CS)C(=O)N1CCC[C@H]1C(=O)O |  |  |  |  | Activity (Rattus norvegicus [5]): Active |
| FC(F)(F)c1ccc2[nH]c(-c3ccccc3)nc2c1 | 369 µM | 468 µM | 91.2% | 75.6% |  |
| FC(F)(F)c1ccc2[nH]c(-c3ccc4c(c3)OCO4)nc2c1 | 38.5 µM | 77.4 µM | 101% | 99.6% |  |
| CC(C)Oc1ccccc1-c1nc2cc([N+](=O)[O-])ccc2[nH]1 | 4.89 µM | 14.1 µM | 80.7% | 31.7% |  |

— ChEMBL document CHEMBL1165919, “Synthesis, vasorelaxant activity and antihypertensive effect of benzo[d]imidazole derivatives” (Bioorg Med Chem, 2010)
